An excerpt weighted towards active compounds, which were near 1.6% of everything screened.
B2AR ag: activates human beta-2 adrenergic receptor causing internalization; P07550; actives 0.43% (n = 340,000); Am2.2-beta2AR cells, FAP receptor internalization, flow cytometry; AID 504454; response, % (no concentration beside the values);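 active = response above a set limit, near 3 SD of response in nonfluorescent compounds, cut at about 42% in these data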
TLR9-MyD88 block: inhibitors of human TLR9-MyD88 binding; Q9NR96+Q99836; CHO BLA complementation TLR9-MyD88, CCF4 FRET ratio; inhibition, % at 4.98 µM; actives 0.21% (n = 340,000);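 active = inhibition above the mean over all tested compounds plus 3 SD, cut at about 21% in these data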
TLR4-MyD88 BLA: blocks binding of human TLR4 to MyD88 | O00206+Q99836 | HeLa CL3-4 TLR4/MyD88 BLA complementation, FRET ratio | inhibition, % at 8.4 µM | actives 0.18% (n = 200,000) | AID 861; in the data active = inhibition above about 25%
ABHD5-PLIN5 inh: blocks binding of human ABHD5 to perilipin-5; Q00G26+Q8WTS1; Split G. princeps luciferase complementation, luminescence, 4 h; inhibition, % at 4 µM; actives 0.78% (n = 360,000);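 active = inhibition above the mean inhibition across every tested compound plus 3 SD, cut at about 22% in these data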
Dynein cargo inh: dynein cargo transport inhibition | 3617.4 mouse cells, GR-EGFP nuclear translocation imaging; test concentration mostly 20 µM; stimulated with dexamethasone, 1 µM; stronger effect = lower value | actives 0.47% (n = 220,000) | z-score, hits read low;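 active = plate z-score of nuclear minus cytoplasmic receptor signal below a set negative limit, without overly bright fluorescence or cell loss, cut at about -3.5 in these data, passing the limit was not always enough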;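 also: z-score of nuclear minus cytoplasmic ring GR-EGFP intensity difference per well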
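Buffer or medium: tet-free, stripped-serum medium; Also added: dexamethasone, 1.0 µM final; Technique: high-content fluorescence imaging after fixation; Times: 48 h induction, 1 h compound, 30 min dex at 37 °C; Read-out: per-cell GR-EGFP intensity, nucleus versus surrounding cytoplasmic ring, well-averaged.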
NOD2 RIPK2 PPI: blocks binding of human NOD2 to RIPK2; actives 0.38% (n = 360,000); CHO BLA complementation NOD2-RIPK2, CCF4 ratio; O43353; AID 624267; inhibition, % at 4.98 µM; in the data active = inhibition above about 21%
NOD2-RIPK2 conf: NOD2-RIPK2 interaction inhibition confirmed; shares compounds with NOD2 RIPK2 PPI; CHO cells, NOD2-RIPK2 BLA complementation, CCF4 FRET; inhibition, % at 4.98 µM; actives 70% (n = 1,200);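 active = mean inhibition across replicates above a set limit taken from the earlier primary screen, cut at about 21% in these data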
NOD2 BLA counter: counter-screen for NOD2-RIPK2 interaction inhibitors: BLA reporter | shares compounds with NOD2 RIPK2 PPI | CHO BLA reporter, CCF4 FRET ratio, counterscreen | inhibition, % at 4.98 µM | actives 57% (n = 1,200);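 active = mean inhibition above the low-control mean inhibition plus three low-control SD, cut at about 11% in these data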
Hits are given with their value; i = inactive; nt = not tested or not shown; ! = repeats disagree.

SMILES	B2AR ag	TLR9-MyD88 block	TLR4-MyD88 BLA	ABHD5-PLIN5 inh	Dynein cargo inh	NOD2 RIPK2 PPI	NOD2-RIPK2 conf	NOD2 BLA counter
O=C(N/N=C/c1c(O)n(-c2ccccc2Cl)c(=O)c2ccccc12)C1COc2ccccc2O1 (configuration not stated)	i	i	i	i	i	22.6	26.1	39.3
CCCCNc1c(-c2ccc(-c3cccc(Cl)c3)cc2)nc2ccccn12	i	i	nt	i	nt	22.4!	i	15.7
COC(=O)CC1SC(=O)NC1=Nc1ccc(O)cc1 (configuration not stated)	i	i	i	i	i	i	nt	nt
NS(=O)(=O)c1ccc(N/C=C\C(=O)c2ccc3ccccc3c2)cc1	i	i	i	i	i	24.2	i	11.8
COc1ccccc1Cc1c(C(C)(C)C)nc2cc(C)c(Br)c(C)n12	nt	nt	nt	i	nt	24	i	12
Cn1c(=O)c2cc(NC(=O)NCCc3ccccc3)ccc2n1Cc1cccc(C(F)(F)F)c1	nt	nt	nt	i	nt	i	nt	nt
CCCOc1ccc(/C=C/c2[nH]c(=O)[nH]c(=O)c2[N+](=O)[O-])cc1OCC	i	i	nt	i	i	i	nt	nt
COc1ccc(C/C(C)=N/NC(=S)Nc2ccccc2)cc1	i	i	i	i	i	i	nt	nt
Cc1ccc(S(=O)(=O)NCCN2CCOCC2)c(C)c1C	i	i	i	i	i	72	i	i
OC[C@@H]1[C@@H](c2ccccc2)C(c2cccc(Cl)c2)=NN1c1ccccc1	i	i	nt	i	nt	32.6	27.4	53.8
CCc1nc2ccc(C(=O)NCc3cccs3)cn2c1N(CC)CCN(C)C	nt	nt	nt	i	nt	i	nt	nt
COc1ccc(NC(=O)/C(C#N)=C\C=C\c2ccco2)cc1	i	i	i	i	i	i	nt	nt
O=C1OCCN1C(=O)[C@H]1[C@H](c2ccc(F)cc2)C(c2cccc(Cl)c2)=NN1c1ccccc1	i	i	nt	i	nt	28.1	i	44.2
Cc1cccc(COC(=O)CCCNC(=O)c2ccc(Cl)cc2)c1	i	i	nt	i	nt	i	nt	nt
COc1ccccc1C(=O)n1nc(-c2ccccc2)nc1NCc1ccco1	i	i	i	i	i	30.1	i	15.9
COc1ccccc1-c1ccc(/C=C2\C=CC(=O)O2)o1	i	nt	nt	i	i	48	45	49
Cc1onc(-c2ccccc2)c1C(=O)Nc1nnc(COc2ccc(Cl)cc2)s1	i	i	i	i	i	35.6	i	i
CCOC(=O)c1c(N2C(=O)C3C4C=CC(O4)C3C2=O)sc2c1CCCC2 (configuration not stated)	i	i	i	i	i	22	i	i
CCOC(=O)C1CCCN(C(=O)c2cc(OC)ccc2Br)CC1 (configuration not stated)	nt	nt	nt	i	nt	i	nt	nt
CCN(CC)CCOC(c1ccccc1)c1ccc(C)cc1 (configuration not stated)	i	i	i	i	i	i	nt	nt
CCOc1ccccc1NC(=O)c1nc(S(=O)(=O)Cc2cccc(C)c2)ncc1Cl	i	i	nt	i	nt	i	nt	nt
CC(=O)Nc1ccc(S(=O)(=O)Nc2nc3ccccc3nc2Nc2ccc3ccccc3c2)cc1	i	i	i	i	i	22.4	i	i
CCN(CC)c1ccc(/C=C2\SC(=O)N(C(C)C)C2=O)o1	i	nt	nt	85.8	i	55.9	i	10.5
CCCCn1c2nc3ccccc3nc2c2c(=N)oc(C)nc21	i	i	nt	i	nt	i	nt	nt
O=c1[nH]c2cc3c(cc2cc1CN(Cc1nnnn1CC1CCCO1)C1CCCCC1)OCO3 (configuration not stated)	i	i	i	i	i	22	i	i
SMILES	B2AR ag	TLR9-MyD88 block	TLR4-MyD88 BLA	ABHD5-PLIN5 inh	Dynein cargo inh	NOD2 RIPK2 PPI	NOD2-RIPK2 conf	NOD2 BLA counter
Cc1ccc(CNS(=O)(=O)c2c(C(=O)N3CCCCCC3)c(C)n(C)c2C)cc1	i	i	nt	i	nt	54.1	i	i
O=C(NCc1ccc(Cl)cc1)c1cccc2c1C(=O)N(CC1CCCO1)C2 (configuration not stated)	i	i	nt	i	nt	39	i	i
O=[N+]([O-])c1cccc(C2CC(c3ccccc3)=NN2c2ccccc2)c1 (configuration not stated)	i	i	nt	i	nt	i	nt	nt
O=C(NCc1ccccc1)C1c2ccccc2OCC(=O)N1Cc1ccc2c(c1)OCO2 (configuration not stated)	nt	nt	nt	i	nt	i	nt	nt
N#CC(=C1C=CC(=NO)C(Cl)=C1)c1ccccc1	nt	nt	nt	i	nt	32.4	39.4	14.5
CCOC(=O)C1=C(C)Nc2sc(C(=O)c3ccc(C)cc3)c(N)c2C1c1ccc(C(=O)OC)cc1 (configuration not stated)	i	i	i	i	i	41.5	i	17.0
COc1ccc(CN(C)C(=O)COC(=O)c2ccc(-c3ccccc3)cc2)c(OC)c1OC	i	i	nt	i	nt	i	nt	nt
CCOc1ccc(CNC(=O)c2ccc(Sc3ccc(Cl)cc3)c(NC(C)=O)c2)cc1	i	i	i	i	i	33.4	i	i
Cc1cc(C)c(NS(=O)(=O)c2ccccc2)c(C)c1NS(=O)(=O)c1ccccc1	i	i	nt	i	nt	i	nt	nt
Cc1ccccc1NC(=O)Cc1nc(COC(=O)c2ccc(NC(N)=O)cc2)cs1	i	i	nt	i	nt	i	nt	nt
Cc1ccnc(NC(=O)CCC(=O)N(CC(=O)NCc2ccccc2)c2ccc3c(c2)OCO3)c1	i	i	i	i	i	32	i	i
COc1ccc(CCCNC(=O)C2Cc3c(-c4ccccc4)ccnc3O2)cc1 (configuration not stated)	nt	nt	nt	i	nt	i	nt	nt
CCOc1ccc(-c2cc(N)n(S(=O)(=O)c3cccc4nsnc34)n2)cc1	i	i	nt	i	i	21.6	i	i
Cc1c(O)ccc2cc(S(=O)(=O)c3ccccc3)c(=O)oc12	i	i	nt	i	nt	34	33	58
CCOC(=O)c1ccccc1NC(=O)CSc1nc2ccccc2c(=O)n1CCCN1CCOCC1	i	i	nt	i	nt	i	nt	nt
O=C1OCCN1C(=O)[C@H]1[C@H](c2ccccc2)C(c2cccc(Cl)c2)=NN1c1ccc(Br)cc1	i	i	nt	i	nt	30.7	i	46.9
O=C(CSc1nc2ncc(Br)cc2[nH]1)c1ccc([N+](=O)[O-])cc1	i	i	i	i	i	21.7	i	i
CN1CCN(C2CC(=O)N(c3ccc4c(c3)OCCO4)C2=O)CC1 (configuration not stated)	i	i	i	i	i	23.9	i	i
